Compound activity from PubChem BioAssay.
WT yeast gro inh: growth inhibition of WT yeast, mitochondrial fusion screen. mitochondrial fusion phenotypic screen, WT strain. inhibition, % at 10 µM. 190,000 tested, 2.1% active. AID 1362; in the data active = inhibition above about 58%; tested in S. cerevisiae
G6PDH CS: counter-screen for G6PDH assay hits: L. mesenteroides G6PDH inhibition | inhibition, % at 5 µM | 200,000 tested, 0.12% active | Purified L. mesenteroides G6PDH, diaphorase/resazurin coupled fluorescence, 45 min
Diaph inh CS: counter-screen for diaphorase-based assays: diaphorase inhibitors and chemical oxidizers. diaphorase resazurin-to-resorufin fluorescence, NADH, 16 min; bacterial (C. kluyveri) enzyme, not human. inhibition, % at 20 µM. 190,000 tested, 0.69% active. AID 1217;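 active = primary screen inhibition at 20 µM above a set limit, cut at about 50% in these data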;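 note: plate controls were DMSO with full reaction for no effect and wells lacking NADH for full effect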
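Assay system: diaphorase enzyme from Clostridium kluyveri; Input: enzyme working solution with 0.14 U/mL diaphorase; Timing: 16 min at room temperature; Technique: resorufin fluorescence, excitation 544 nm, emission 590 nm; Benchmarks: positive control minus NADH, DMSO neutral control.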
Diaphorase act: activates diaphorase or chemically reduces, flagging diaphorase assay artifacts; Diaphorase/resazurin coupled assay, resorufin fluorescence, 16 min; stronger effect = higher value; 1 = vehicle wells, 0 = NADH-free wells; AID 1229; activation factor at 20 µM; 190,000 tested, 0.005% active;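 active = diaphorase activity raised at least twofold by the compound at 20 µM; inactive = activation factor below 2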
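Assay system: Purified diaphorase enzyme from Clostridium kluyveri | Amount: Enzyme 0.07 U/mL final | Dosing: Compound 20 µM once, DMSO 1% | Timing: 16 min reaction at room temperature | Detection: Fluorescence, excitation 544 nm and emission 590 nm | Evaluation: Higher resorufin formation from activation or reduction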
Lmaj promast: inhibitors of Leishmania major promastigote growth. Leishmania major promastigotes, resazurin fluorescence viability. inhibition, % at 10 µM. 200,000 tested, 9% active;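 note: promastigotes grown with compound for 44 hours at 28 °C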
* hit, by the source's call. Most compounds without a hit are left out; they make up all but 11% or so of the library. Cut-off read from the data, not from the text of the source, unless noted: active = inhibition above about 50%; inactive = the rest.

SMILES	WT yeast gro inh	G6PDH CS	Diaph inh CS	Diaphorase act	Lmaj promast
FC(F)Sc1ccc(-n2c(-c3ccc(Cl)cc3)c[n+]3c2CCC3)cc1	8	1	-1	1	25
CC(C)N1C(=O)CCC1C(=O)NCCc1ccccc1 (configuration not stated)	-17	5	-11	1.1	-6
CC(C)C(C(=O)N1CCOCC1)N1C(=O)c2ccccc2C1=O (configuration not stated)	-9	22	-2	1	-2
Cc1cc(C)c2nc(NC(=O)c3ccc(OCC4CCCO4)cc3)sc2c1 (configuration not stated)	29	-5	-1	1	73*
FC(F)(F)c1nnc2c(Sc3ccccc3)nc3ccccc3n12	-25	-20	16	0.8	2
O=C(c1nnsc1S(=O)(=O)c1ccc(Cl)cc1)N1CCOCC1	8	6	-6	1.1	100*
COC(=O)c1ccc(C(=O)OC)c(NC(=S)N2CCCC(C)C2)c1 (configuration not stated)	24	4	14	0.9	5
CS(=O)(=O)N1CCN(c2ccccc2NC(=O)c2ccc(-c3ccc(Cl)cc3Cl)o2)CC1	19	-28	10	0.9	91*
COc1ccccc1-n1cnnc1SCC(=O)Nc1nc(C)c(Cl)cc1Cl	-17	-14	14	0.9	27
O=C(CSc1nnc(CCCN2C(=O)c3cccc4cccc(c34)C2=O)n1-c1ccccc1)NCCCN1CCOCC1	-9	1	55*	0.5	-2
O=C(Oc1c(CN2CCOCC2)cc(Cl)c2cccnc12)c1cccs1	6	14	1	1	100*
CCC1(C)OCC(Cn2c3ccccc3c3ccccc32)O1 (configuration not stated)	61*	3	17	0.8	2
O=C(Nc1ccc(Cl)cc1)NC1CCCCC1Cc1ccco1 (configuration not stated)	75*	2	15	0.9	5
CC1(C)OCC(COC(=O)Nc2cccnc2)([N+](=O)[O-])CO1	-4	4	8	0.9	-6
COc1cc2c(cc1NC(=O)CN(C)Cc1nc3ccccc3c(=O)[nH]1)oc1ccccc12	6	-4	9	0.9	-7
CCC(c1nnnn1C1CCCC1)N1CCN(c2cccc(OC)c2)CC1 (configuration not stated)	14	15	16	0.8	0
O=C(O)C1CN(c2ncccc2[N+](=O)[O-])C1	-5	9	16	0.8	-6
CCn1c(SCc2nnc(-c3ccccc3)o2)nnc1-c1ccc(S(=O)(=O)N2CCCC2)cc1	-8	8	20	0.8	99*
COc1ccc(NC(=O)C(c2ccccn2)N(C(C)=O)c2ccc(C)cc2)cc1 (configuration not stated)	-6	17	7	0.9	32
COc1cc(C=O)c(Br)cc1OCC(=O)NCCc1ccccc1	17	11	19	0.8	4
CN(CCOCCOc1ccc(Cl)cc1Br)Cc1ccccc1	44	-2	5	0.9	87*
O=C(Cc1nc2ccccc2[nH]1)c1ccc(Br)cc1	9	2	-2	1	96*
O=C(NCCOc1ccccc1)c1cc(C(=O)NCCOc2ccccc2)cc([N+](=O)[O-])c1	9	2	23	0.8	98*
CC1CCN(C(=O)N2c3ccccc3Sc3ccccc32)CC1	32	9	7	0.9	7
COc1cc(CNCCc2ccccc2)cc(Cl)c1OCc1ccccc1	82	7	-42	1.4	91*
SMILES	WT yeast gro inh	G6PDH CS	Diaph inh CS	Diaphorase act	Lmaj promast
COc1ccc(C)cc1S(=O)(=O)N1CCOCC1	-8	8	5	1	-9
COc1ccccc1/C=C/C=N\N1CCN(Cc2ccccc2Cl)CC1	63*	-8	7	0.9	65*
CCC(C(=O)Nc1ccc(OC)c(Cl)c1)c1ccccc1 (configuration not stated)	59*	12	16	0.8	53*
COc1ccc(/C=C/C(=O)c2sc(-c3ccccc3)nc2C)cc1	30	-51	22	0.8	2
Cc1cccc(Nc2nc(NCCCN3CCOCC3)nc(N)c2[N+](=O)[O-])c1	-2	-2	3	1	48
Cn1cnnc1SC1c2cccc3cccc(c23)C1NS(=O)(=O)c1ccc(Cl)cc1 (configuration not stated)	0	-12	18	0.8	53*
O=C(Nc1ccccc1F)N(CCCN1CCOCC1)Cc1cc2cc3c(cc2[nH]c1=O)OCCO3	8	2	6	0.9	6
CC1=C(C(=O)c2ccccc2)C(c2ccc(OC(F)F)cc2)NC(=S)N1 (configuration not stated)	0	6	13	0.9	24
